According to ChEMBL document CHEMBL1127669, “Conformationally constrained peptides and semipeptides derived from RGD as potent inhibitors of the platelet fibrinogen receptor and platelet aggregation” (J Med Chem, 1994):
pIC50, pKi: −log10 of the molar value. Starred links: 1 amine or outer side, 2 acyl side, 3 side chain; linkers in the order of their positions; H or OH if unused. Positions of bridges follow the written chain, without caps; N, C: chain ends. Non-standard residues stand in square brackets, D forms with d. Residues, ends and D or L forms follow the SMILES beside them. *: point of attachment. X2 = O=C(CN([C@@H](CS[*:3])C(=O)[*:2])[*:1])c1ccccc1; X4 = O=C([C@@H](N[*:1])[C@@H](S[*:3])c1ccccc1)[*:2]; X1 = O=C([C@@H](N[*:1])[C@H](S[*:3])c1ccccc1)[*:2]; NMeR = CN[C@@H](CCCNC(=N)N)C(=O)O; Pen = CC(C)(S)[C@H](N)C(=O)O; Pentanoyl = CCCCC(=O)*; Bz = O=C(c1ccccc1)*; X3 = CC(S)C(=O)*

Columns and labels:
Canis familiaris = organism: Canis familiaris; experiment: Inhibition of platelet aggregation in canine platelet rich plasma induced by ADP; type: functional, Canis lupus familiaris
Method in brief: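 Citrated canine PRP aggregation read optically by light transmittance. Peptide stock was 12 mM in 0.2 M acetic acid. Final 200 µM peptide and 10 µM ADP, pH 7.7, after 5-min preincubation with peptide.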

[1] = target: T1, Integrin alpha-IIb/beta-3 (Homo sapiens, UniProt P05106+P08514); experiment: Tested for inhibition of fibrinogen binding to purified GPIIb/IIIa isolated from human platelets and reconstituted in liposomes
T1 sequence (P05106 27-788 limits assumed): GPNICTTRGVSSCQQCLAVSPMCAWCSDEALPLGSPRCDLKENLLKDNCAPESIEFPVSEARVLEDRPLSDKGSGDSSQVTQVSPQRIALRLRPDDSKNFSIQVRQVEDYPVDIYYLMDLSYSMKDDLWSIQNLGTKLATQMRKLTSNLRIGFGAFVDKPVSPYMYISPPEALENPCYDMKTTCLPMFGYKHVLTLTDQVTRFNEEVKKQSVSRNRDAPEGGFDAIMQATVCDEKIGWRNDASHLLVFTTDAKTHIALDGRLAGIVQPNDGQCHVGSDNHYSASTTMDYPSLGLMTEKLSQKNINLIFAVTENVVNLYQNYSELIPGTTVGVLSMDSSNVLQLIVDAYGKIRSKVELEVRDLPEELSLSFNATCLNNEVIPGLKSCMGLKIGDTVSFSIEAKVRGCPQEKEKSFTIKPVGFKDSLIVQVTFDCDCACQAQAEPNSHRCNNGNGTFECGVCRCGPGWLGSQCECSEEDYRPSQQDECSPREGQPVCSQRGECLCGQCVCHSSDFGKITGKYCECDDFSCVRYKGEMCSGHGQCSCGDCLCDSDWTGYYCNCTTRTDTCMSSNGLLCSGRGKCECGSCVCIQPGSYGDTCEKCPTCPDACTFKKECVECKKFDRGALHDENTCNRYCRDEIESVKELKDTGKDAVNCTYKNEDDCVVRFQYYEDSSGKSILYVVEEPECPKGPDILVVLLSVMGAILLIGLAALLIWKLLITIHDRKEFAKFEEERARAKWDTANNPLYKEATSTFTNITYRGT
T1 sequence (P08514 32-887 limits assumed): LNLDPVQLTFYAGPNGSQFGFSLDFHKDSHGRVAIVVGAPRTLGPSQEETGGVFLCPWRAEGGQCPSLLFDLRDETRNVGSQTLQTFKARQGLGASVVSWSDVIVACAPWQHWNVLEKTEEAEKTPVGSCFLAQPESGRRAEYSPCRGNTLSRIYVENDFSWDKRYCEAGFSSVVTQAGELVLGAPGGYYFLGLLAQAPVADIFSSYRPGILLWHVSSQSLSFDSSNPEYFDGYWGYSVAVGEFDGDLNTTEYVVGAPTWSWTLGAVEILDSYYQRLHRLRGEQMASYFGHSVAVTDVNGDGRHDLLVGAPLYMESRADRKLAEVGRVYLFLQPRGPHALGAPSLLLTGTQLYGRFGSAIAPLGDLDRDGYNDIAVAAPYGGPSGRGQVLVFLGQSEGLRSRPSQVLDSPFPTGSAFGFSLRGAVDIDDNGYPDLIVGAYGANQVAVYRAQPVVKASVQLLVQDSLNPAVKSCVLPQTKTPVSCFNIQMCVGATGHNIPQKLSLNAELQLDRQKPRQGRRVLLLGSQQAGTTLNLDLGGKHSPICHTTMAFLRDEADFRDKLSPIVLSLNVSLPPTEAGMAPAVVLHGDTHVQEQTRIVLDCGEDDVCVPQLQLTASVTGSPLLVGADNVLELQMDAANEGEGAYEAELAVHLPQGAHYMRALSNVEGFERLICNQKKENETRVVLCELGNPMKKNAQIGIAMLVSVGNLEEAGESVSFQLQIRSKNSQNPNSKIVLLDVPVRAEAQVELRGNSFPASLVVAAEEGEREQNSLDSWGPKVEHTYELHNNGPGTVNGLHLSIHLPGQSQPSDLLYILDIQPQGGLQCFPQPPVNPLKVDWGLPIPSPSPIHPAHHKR
T1 sequence (P08514 891-1039 limits assumed): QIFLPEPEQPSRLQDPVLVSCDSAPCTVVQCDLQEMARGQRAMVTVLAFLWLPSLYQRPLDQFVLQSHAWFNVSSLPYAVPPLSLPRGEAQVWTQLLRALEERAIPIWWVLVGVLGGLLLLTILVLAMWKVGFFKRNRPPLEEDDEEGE
Method in brief: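 Displacement of [¹²⁵I]fibrinogen from purified human platelet GPIIb/IIIa incorporated into phospholipid vesicles. Values without statistical limits come from a single determination.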

[2] = target: T1, Integrin alpha-IIb/beta-3; experiment: Inhibition of [3H]-SKF- 107260 binding to purified GPIIb/IIIa from human platelets reconstituted in liposomes
Method in brief: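 Competition binding on filter wells precoated with 10 µg/mL polylysine. Reaction started with 0.5 µg lectin-purified receptor, incubated 1 h at room temperature, filtered, washed in ice-cold buffer, scintillation counted. IC50 from nonlinear least-squares fit; Ki by Cheng–Prusoff. Mean of quadruplicates, single experiment.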

pIC50 (Canis familiaris; Canis lupus familiaris, Plasma) | pKi [1] | pKi [2] | pIC50 (Canis familiaris) | Compound
7.01 | 6.90 |  |  | CC(=O)N[C@H]1CSS[C@H](c2ccccc2)[C@@H](C(N)=O)NC(=O)[C@H](CC(=O)O)NC(=O)CNC(=O)[C@H](CCCN=C(N)N)N(C)C1=O (Ac-C[NMeR]GD[X1]-NH2; disulfide 1-5)
6.44 | 6.87 |  |  | CC(=O)N[C@H]1CSSC(C)(C)[C@@H](C(N)=O)NC(=O)[C@H](CC(=O)O)NC(=O)CNC(=O)[C@H](CCCN=C(N)N)N(C)C(=O)CNC1=O (single isomer, unassigned)
6.00 | 6.09 |  |  | CN1C(=O)[C@@H]2CCCN2C(=O)c2ccccc2SSc2ccccc2NC(=O)[C@H](CC(=O)O)NC(=O)CNC(=O)[C@@H]1CCCN=C(N)N
5.11 | < 4.00 |  |  | CC(=O)N[C@@H]1CSSC(C)(C)[C@H](C(N)=O)NC(=O)[C@@H](CC(=O)O)NC(=O)CNC(=O)[C@@H](CCCN=C(N)N)N(Cc2ccccc2)C1=O
6.44 |  | 6.99 |  | CC(=O)N[C@H]1CSSC(C)(C)[C@@H](C(N)=O)NC(=O)[C@H](CC(=O)O)NC(=O)CNC(=O)[C@H](CCCN=C(N)N)N(C)C1=O
6.43 | 8.60 |  |  | CC(=O)N[C@@H]1C(=O)N(C)[C@@H](CCCN=C(N)N)C(=O)NCC(=O)N[C@@H](CC(=O)O)C(=O)N[C@H](C(N)=O)C(C)(C)SSC1(C)C (single isomer, unassigned)
5.46 | 6.84 |  |  | CN1CC(=O)N[C@@H](CCCNC(=N)N)C(=O)NCC(=O)N[C@@H](CC(=O)O)C(=O)Nc2ccccc2SSc2ccccc2C1=O
6.63 | 8.02 |  |  | CN1C(=O)c2ccccc2SSCCNC(=O)[C@@H](CC(=O)O)NC(=O)CNC(=O)[C@H]1CCCNC(=N)N
 | 5.52 |  | 4.69 | CC(=O)N[C@@H]1CSSC(C)(C)[C@H](C(N)=O)NC(=O)C(CC(=O)O)NC(=O)CNC(=O)C(CCCN=C(N)N)NC1=O (single isomer, unassigned; 31)
6.54 | 6.37 |  |  | CC(=O)N[C@H]1CSSC(C)(C)[C@@H](C(N)=O)NC(=O)[C@H](CC(=O)O)NC(=O)CNC(=O)[C@H](CCCN=C(N)N)N(C)C(=O)CN(Cc2ccccc2)C1=O (single isomer, unassigned)
6.54 | 7.57 |  |  | N=C(N)NCCC[C@@H]1NC(=O)c2ccccc2SSc2ccccc2NC(=O)[C@H](CC(=O)O)NC(=O)CNC1=O (single isomer, unassigned)
4.40 | 4.82 |  |  | CC(=O)N[C@H]1CSSC(C)(C)[C@@H](C(N)=O)NC(=O)[C@H](CC(=O)O)NC(=O)CN(C)C(=O)[C@H](CCCN=C(N)N)N(C)C1=O (single isomer, unassigned)
6.47 | 7.61 |  |  | CC(S)C(=O)N[C@H]1CSSC(C)(C)[C@@H](C(N)=O)NC(=O)[C@H](CC(=O)O)NC(=O)CNC(=O)[C@H](CCCN=C(N)N)N(C)C1=O (stereo not given in full) (X3-C[NMeR]GD[Pen]-NH2; disulfide 1-5)
6.82 | 7.70 |  |  | CC(=O)N[C@H]1CSSC(C)(C)[C@@H](C(N)=O)NC(=O)[C@H](CC(=O)O)NC(=O)CNC(=O)[C@H](CCCN=C(N)N)N(C)C(=O)CN(C)C1=O (single isomer, unassigned)
4.01 | 5.58 |  |  | CC(=O)N[C@H]1CSSC(C)(C)[C@H](C(N)=O)NC(=O)[C@@H](CC(=O)O)NC(=O)CNC(=O)[C@@H](CCCNC(=N)N)NC1=O
6.70 | 7.86 |  |  | CN1C(=O)[C@@H](NC(=O)c2ccccc2)CSSC(C)(C)[C@@H](C(N)=O)NC(=O)[C@H](CC(=O)O)NC(=O)CNC(=O)[C@@H]1CCCN=C(N)N (Bz-C[NMeR]GD[Pen]-NH2; disulfide 1-5)
6.60 | 7.59 |  |  | CCCCC(=O)N[C@H]1CSSC(C)(C)[C@@H](C(N)=O)NC(=O)[C@H](CC(=O)O)NC(=O)CNC(=O)[C@H](CCCN=C(N)N)N(C)C1=O (Pentanoyl-C[NMeR]GD[Pen]-NH2; disulfide 1-5)

pIC50 (Canis familiaris; Canis lupus familiaris, Plasma) | pKi [1] | pKi [2] | pIC50 (Canis familiaris) | Compound
6.99 | 7.61 |  |  | CN1CC(=O)N(C)[C@@H](CCCN=C(N)N)C(=O)NCC(=O)N[C@@H](CC(=O)O)C(=O)Nc2ccccc2SSc2ccccc2C1=O
5.39 | 6.14 |  |  | CC(=O)N[C@@H]1CSSC(C)(C)[C@H](C(N)=O)NC(=O)[C@@H](CC(=O)O)NC(=O)CNC(=O)[C@H](CCCNC(=N)N)NC1=O
< 3.70 | < 3.00 |  |  | CC(=O)N[C@@H]1CSSC(C)(C)[C@H](C(N)=O)NC(=O)[C@H](CC(=O)O)NC(=O)CNC(=O)[C@@H](CCCNC(=N)N)NC1=O
4.13 | 5.90 |  |  | CC(=O)N[C@H]1CSSC(C)(C)[C@@H](C(N)=O)NC(=O)[C@H](CC(=O)O)NC(=O)CN(C)C(=O)[C@H](CCCN=C(N)N)NC1=O (single isomer, unassigned)
6.92 | 8.32 |  |  | CN1C(=O)[C@@H](N)CSSC(C)(C)[C@@H](C(=O)O)NC(=O)[C@H](CC(=O)O)NC(=O)CNC(=O)[C@@H]1CCCN=C(N)N (H-C[NMeR]GD[Pen]-OH; disulfide 1-5)
7.10 | 8.07 |  |  | CC(=O)N[C@H]1CSSC(C)(C)[C@@H](C(=O)O)NC(=O)[C@H](CC(=O)O)NC(=O)CNC(=O)[C@H](CCCN=C(N)N)N(C)C1=O (Ac-C[NMeR]GD[Pen]-OH; disulfide 1-5)
5.10 | 6.73 |  |  | CC(=O)N[C@@H]1C(=O)N[C@@H](CCCN=C(N)N)C(=O)NCC(=O)N[C@@H](CC(=O)O)C(=O)N[C@H](C(N)=O)CSSC1(C)C (single isomer, unassigned)
 | 7.35 |  |  | CC(=O)N[C@H]1CSS[C@@H](c2ccccc2)[C@@H](C(N)=O)NC(=O)[C@H](CC(=O)O)NC(=O)CNC(=O)[C@H](CCCNC(=N)N)N(C)C1=O (Ac-C[NMeR]GD[X4]-NH2; disulfide 1-5)
 | 6.55 |  |  | CC(=O)N[C@H]1CSSc2ccccc2NC(=O)[C@H](CC(=O)O)NC(=O)CNC(=O)[C@H](CCCNC(=N)N)NC1=O (single isomer, unassigned)
6.55 | 7.46 |  |  | CN1C(=O)[C@@H](NCC(=O)c2ccccc2)CSSC(C)(C)[C@@H](C(N)=O)NC(=O)[C@H](CC(=O)O)NC(=O)CNC(=O)[C@@H]1CCCN=C(N)N (H-[X2][NMeR]GD[Pen]-NH2; disulfide 1-5)
 | 8.68 |  |  | CC(=O)N[C@H]1CSS[C@H](c2ccccc2)[C@@H](C(=O)O)NC(=O)[C@H](CC(=O)O)NC(=O)CNC(=O)[C@H](CCCNC(=N)N)N(C)C1=O (Ac-C[NMeR]GD[X1]-OH; disulfide 1-5)
 | 5.15 |  |  | CC(=O)N[C@H]1CSSC(C)(C)[C@@H](C(N)=O)NC(=O)[C@H](CC(=O)O)N(C)C(=O)CNC(=O)[C@H](CCCNC(=N)N)N(C)C1=O (single isomer, unassigned)
6.70 | 8.03 |  |  | CN1C(=O)[C@@H](N)CSSC(C)(C)[C@@H](C(N)=O)NC(=O)[C@H](CC(=O)O)NC(=O)CNC(=O)[C@@H]1CCCN=C(N)N (H-C[NMeR]GD[Pen]-NH2; disulfide 1-5)
 | < 5.00 |  |  | CC(=O)N[C@H]1CSSC(C)(C)[C@@H](C(N)=O)NC(=O)[C@H](CC(=O)O)NC(=O)CNC(=O)[C@H](CCCNC(=N)N)N(C)C(=O)[C@@H]2CCCN2C1=O
 | 4.60 |  |  | CC(=O)N[C@H]1CSSC(C)(C)[C@@H](C(N)=O)NC(=O)[C@H](CC(=O)O)N(C)C(=O)CNC(=O)[C@H](CCCNC(=N)N)NC1=O (single isomer, unassigned)
5.75 | 7.09 |  |  | CC(=O)N[C@@H]1CSSC(C)(C)[C@H](C(N)=O)NC(=O)[C@@H](CC(=O)O)NC(=O)CNC(=O)[C@H](CCCN=C(N)N)N(C)C1=O
